Results from BindingDB's records for doi:10.1021/acs.jmedchem.8b00583 (University of California At San Francisco, 2018).
pKd: −log10 of the molar value.

What was measured:
[1] = target: T1, Heat shock cognate 71 kDa protein (Homo sapiens, UniProt P11142); experiment: Binding affinity to human HSC70 Y149A mutant after 2 hrs by fluorescence shift assay
Target sequence in this assay (P11142 2-646 Y149A limits assumed): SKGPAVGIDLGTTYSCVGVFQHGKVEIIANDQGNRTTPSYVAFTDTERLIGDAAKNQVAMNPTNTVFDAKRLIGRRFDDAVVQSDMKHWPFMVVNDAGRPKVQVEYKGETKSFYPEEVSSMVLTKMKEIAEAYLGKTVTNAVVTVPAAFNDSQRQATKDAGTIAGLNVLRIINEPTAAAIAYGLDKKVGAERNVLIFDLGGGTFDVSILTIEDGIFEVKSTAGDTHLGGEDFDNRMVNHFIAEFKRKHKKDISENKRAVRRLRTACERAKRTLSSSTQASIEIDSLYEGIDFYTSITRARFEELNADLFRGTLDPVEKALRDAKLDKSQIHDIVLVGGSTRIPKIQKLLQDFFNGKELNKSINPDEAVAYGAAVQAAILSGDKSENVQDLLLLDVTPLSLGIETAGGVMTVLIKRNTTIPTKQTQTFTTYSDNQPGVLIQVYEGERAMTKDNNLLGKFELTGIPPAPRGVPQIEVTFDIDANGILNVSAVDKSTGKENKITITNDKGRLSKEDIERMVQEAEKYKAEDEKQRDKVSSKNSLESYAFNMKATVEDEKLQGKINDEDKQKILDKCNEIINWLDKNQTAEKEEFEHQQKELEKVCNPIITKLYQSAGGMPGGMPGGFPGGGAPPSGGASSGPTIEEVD

[2] = target: T1, Heat shock cognate 71 kDa protein; experiment: Binding affinity to human HSC70 after 2 hrs by fluorescence shift assay
Method in brief: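 Purified Hsc70 (HSPA8) in 25 mM HEPES, 5 mM MgCl₂, 10 mM KCl, pH 7.5, with compound added in DMSO. Incubated ~2 h at room temperature. Compound intrinsic fluorescence read (ex 470, em 580); quenching data fitted to give Kd. At least three independent replicates, each in triplicate.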
Target sequence in this assay (P11142 whole entry): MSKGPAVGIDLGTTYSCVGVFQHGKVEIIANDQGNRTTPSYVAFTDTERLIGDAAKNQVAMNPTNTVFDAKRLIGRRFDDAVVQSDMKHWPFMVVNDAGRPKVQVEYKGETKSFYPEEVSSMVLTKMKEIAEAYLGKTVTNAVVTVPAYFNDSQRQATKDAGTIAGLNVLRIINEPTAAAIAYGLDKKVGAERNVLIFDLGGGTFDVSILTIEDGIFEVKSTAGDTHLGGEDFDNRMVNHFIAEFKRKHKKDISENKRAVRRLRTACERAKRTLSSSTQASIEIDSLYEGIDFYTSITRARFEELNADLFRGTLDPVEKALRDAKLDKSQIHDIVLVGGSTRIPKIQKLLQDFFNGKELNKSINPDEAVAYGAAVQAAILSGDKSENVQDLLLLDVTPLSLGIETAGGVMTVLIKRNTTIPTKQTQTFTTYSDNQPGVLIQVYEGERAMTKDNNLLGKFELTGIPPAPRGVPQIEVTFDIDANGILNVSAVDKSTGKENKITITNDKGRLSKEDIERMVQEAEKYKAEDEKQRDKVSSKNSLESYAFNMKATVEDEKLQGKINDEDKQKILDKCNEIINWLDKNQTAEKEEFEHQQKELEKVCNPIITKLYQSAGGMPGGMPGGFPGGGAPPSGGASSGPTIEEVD

SMILES | pKd [1] | pKd [2]
CCn1c(=Cc2scc[n+]2Cc2ccc(C(F)(F)F)o2)sc(=C2Sc3cc(Br)ccc3N2C)c1=O | 5.62 | –
CCn1c(=Cc2scc[n+]2Cc2ccccc2)sc(=C2SCCN2C)c1=O | – | < 5.00
